Source: ChEMBL document CHEMBL1127648, “Synthesis of 2-piperazinylbenzothiazole and 2-piperazinylbenzoxazole derivatives with 5-HT3 antagonist and 5-HT4 agonist properties” (J Med Chem, 1994)

Tests used:
Rattus norvegicus [1] = species on record: Rattus norvegicus; experiment: The compound was evaluated for the percentage inhibition in rat aorta stimulated with 30 uM 5-HT and tested at fixed concentration of 10 uM; format: functional
D(2) dopamine receptor = D(2) dopamine receptor (Rattus norvegicus, UniProt P61169); experiment: Displacement of [3H]spiroperidol from D2 dopamine receptor
Chain of D(2) dopamine receptor (P61169 whole entry): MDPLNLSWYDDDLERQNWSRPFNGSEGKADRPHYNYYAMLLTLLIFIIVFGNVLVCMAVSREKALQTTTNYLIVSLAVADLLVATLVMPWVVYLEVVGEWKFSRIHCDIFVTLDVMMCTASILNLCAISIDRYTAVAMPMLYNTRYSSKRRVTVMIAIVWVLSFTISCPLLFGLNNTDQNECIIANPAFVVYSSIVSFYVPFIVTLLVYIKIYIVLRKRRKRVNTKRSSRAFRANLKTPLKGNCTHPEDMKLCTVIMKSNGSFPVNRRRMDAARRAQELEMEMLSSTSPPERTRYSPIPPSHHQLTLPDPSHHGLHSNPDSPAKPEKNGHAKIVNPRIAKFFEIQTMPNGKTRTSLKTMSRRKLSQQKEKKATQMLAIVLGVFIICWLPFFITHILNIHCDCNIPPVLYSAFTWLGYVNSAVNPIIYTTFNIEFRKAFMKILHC

[2] = molecular target: T1, Serotonin 3 (5-HT3) receptor (Rattus norvegicus, UniProt P35563+Q9JJ16); experiment: Inhibition of [3H]BRL-43694 binding to rat 5-hydroxytryptamine 3 receptor; format: protein-complex assay
T1 sequence (P35563 whole entry): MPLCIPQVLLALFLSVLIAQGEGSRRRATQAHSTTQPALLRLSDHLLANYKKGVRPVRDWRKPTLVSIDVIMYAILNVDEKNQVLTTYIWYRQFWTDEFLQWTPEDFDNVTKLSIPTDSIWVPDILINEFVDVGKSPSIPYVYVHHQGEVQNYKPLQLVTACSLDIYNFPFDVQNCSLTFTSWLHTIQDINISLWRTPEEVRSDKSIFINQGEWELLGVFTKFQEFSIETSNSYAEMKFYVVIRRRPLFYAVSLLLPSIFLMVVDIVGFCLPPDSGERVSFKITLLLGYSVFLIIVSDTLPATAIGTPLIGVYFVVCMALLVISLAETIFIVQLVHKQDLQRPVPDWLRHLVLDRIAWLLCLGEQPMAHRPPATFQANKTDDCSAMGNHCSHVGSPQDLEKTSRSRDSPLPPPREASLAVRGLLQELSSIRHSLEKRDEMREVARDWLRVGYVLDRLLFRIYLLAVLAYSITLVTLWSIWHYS
T1 sequence (Q9JJ16 whole entry): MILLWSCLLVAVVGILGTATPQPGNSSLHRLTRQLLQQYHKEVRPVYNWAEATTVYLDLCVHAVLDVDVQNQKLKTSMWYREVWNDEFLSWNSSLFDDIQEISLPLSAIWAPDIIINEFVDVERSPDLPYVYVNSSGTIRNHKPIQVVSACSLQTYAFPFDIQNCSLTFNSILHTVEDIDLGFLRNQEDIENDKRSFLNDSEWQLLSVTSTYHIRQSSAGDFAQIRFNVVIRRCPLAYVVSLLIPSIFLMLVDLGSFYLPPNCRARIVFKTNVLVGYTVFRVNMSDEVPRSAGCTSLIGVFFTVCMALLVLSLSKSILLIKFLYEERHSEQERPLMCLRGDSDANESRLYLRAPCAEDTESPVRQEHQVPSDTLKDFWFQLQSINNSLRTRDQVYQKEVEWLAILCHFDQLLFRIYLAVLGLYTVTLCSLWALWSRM

Cavia porcellus [3] = species on record: Cavia porcellus; experiment: The compound was evaluated for the percentage inhibition in guinea pig ileum stimulated with 10 uM 5-HT and tested at fixed concentration of 10 uM; format: functional
How it was run: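 Guinea pig ileum in oxygenated physiological solution with 1 μM methysergide at 37 °C, isometric recording, 0.5 g resting tension. Response to 10 μM 5-HT set as 100%. After 30 min incubation with compound at 10 μM, 5-HT was re-added; response expressed as % of the previous 5-HT response.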

[4] = molecular target: T2, Serotonin 1 (5-HT1) receptor (Rattus norvegicus, UniProt P28564+P30940+P19327+P28565); experiment: The compound was evaluated for the binding affinity towards 5-hydroxytryptamine 1 using [3H]5-HT as radioligand; format: protein assay
How it was run: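 Membranes were resuspended with 0.1% ascorbic acid and 10 μM pargyline. Incubated with 0.3 nM [3H]-5-HT and varying test concentrations at 37 °C for 10 min, then filtered and counted by scintillation.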

Rattus norvegicus [5] = species on record: Rattus norvegicus; experiment: Ability of compounds to relax oesophagus expressed as equipotent concentration ratio (ECR) where ECR = IC40 test agonist / IC40 5-HT; format: functional
How it was run: (§1)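 Rat oesophageal tunica muscularis mucosae was isolated by removing the muscularis propria. Strips were held in Tyrode's solution (pH 7.4) at 37 °C, aerated with 95% O2/5% CO2, under 250 mg tension, and equilibrated 60 min. Relaxation of carbachol-induced contraction was measured. Paired concentration-effect curves were run in the same preparation, first to 5-HT, then to the test agonist. ECR = IC40 test agonist/IC40 5-HT. Mean of 8 experiments.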

Rattus norvegicus [6] = species on record: Rattus norvegicus; experiment: (§2) The compound was evaluated for the value in rat isolated esophageal tunica muscularis mucose; set-up: species or system Esophagus muscularis mucosa; how it was run: as §1
Rattus norvegicus [7] = species on record: Rattus norvegicus; experiment: The compound was evaluated for the intrinsic activity in rat isolated esophageal tunica muscularis mucose; format: functional
How it was run: (§3)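 Inner smooth-muscle tube of rat oesophagus (external muscularis propria removed), held in Tyrode's solution at 37 °C, pH 7.4, aerated 95% O2/5% CO2, under 250 mg tension, equilibrated 60 min. Relaxation of carbachol-induced contraction measured from agonist concentration-effect curves. Means of 8 experiments (24 for 5-HT).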

Rattus norvegicus [8] = species on record: Rattus norvegicus; experiment: The compound was evaluated for pEC50 of 5-HT in rat isolated esophageal tunica muscularis mucose; conditions: in vitro
Rattus norvegicus [9] = species on record: Rattus norvegicus; experiment: as §2; format: functional; how it was run: as §1
Rattus norvegicus [10] = species on record: Rattus norvegicus; experiment: The compound was evaluated for the value in rat isolated esophageal tunica muscularis mucose in rat; format: functional; how it was run: as §3
Cavia porcellus [11] = species on record: Cavia porcellus; experiment: The compound was evaluated for the pA2 value that was estimated using 2-methyl-5-HT in five to seven different tissues in guinea pig ileum; format: functional; conditions: read-out: pA2 (converted)
How it was run: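 Guinea pig ileum in oxygenated physiological solution with 1 μM methysergide at 37 °C, isometric contractions at 0.5 g tension.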

Rattus norvegicus [12] = experiment: The compound was evaluated for the percentage increase in gastric emptying for a dose of 7.5 mg/kg perorally in rat; format: functional, Stomach; conditions: route oral
How it was run: (§4)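 Wistar rats (160 ± 10 g) fasted overnight, dosed orally with vehicle or compound. After 60 min, gavage with 40 steel spheroids (1 mm) in 2 mL 3% carboxymethylcellulose. Killed by CO2 60 min later; spheroids left in the stomach were counted. Emptying is expressed as a percentage of paired controls.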

Rattus norvegicus [13] = experiment: The compound was evaluated for the percentage increase in gastric emptying for a dose of 5 mg/kg perorally in rat; format: functional, Stomach; conditions: route oral; how it was run: as §4
Rattus norvegicus [14] = experiment: The compound was evaluated for the percentage increase in gastric emptying for a dose of 10 mg/kg perorally in rat; format: functional, Stomach; conditions: route oral; how it was run: as §4
[15] = molecular target: T2, Serotonin 1 (5-HT1) receptor; experiment: Binding affinity towards 5-hydroxytryptamine 1 receptor using [3H]5-HT as radioligand; format: protein assay
How it was run: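 Rat cortex homogenized in 50 mM Tris-HCl and preincubated at 37 °C for 10 min. Membranes were resuspended with 0.1% ascorbic acid and 10 μM pargyline. Incubated with 0.3 nM [3H]-5-HT and varying test concentrations at 37 °C for 10 min, then filtered and counted by scintillation. IC50 is the mean of 4–6 experiments.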

[16] = molecular target: Serotonin 3 (5-HT3) receptor (Rattus norvegicus) (UniProt P35563+Q9JJ16); experiment: Inhibition dose for 50 percent antagonism for 5-hydroxytryptamine 3 receptor in vivo in rats; format: functional, organism-based
How it was run: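 Male Sprague-Dawley rats (500–550 g) under urethane (1 g/kg ip), with heart rate taken from the carotid pressure signal. 5-HT 4 μg/kg iv bolus every 15 min elicited von Bezold-Jarisch bradycardia. […] ID50 by Litchfield-Wilcoxon.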

Rattus norvegicus [17] = experiment: The compound was evaluated for the percentage increase in gastric emptying for a dose of 7.5 mg/kg perorally in rat.; format: functional, Stomach; conditions: route oral; how it was run: as §4
Rattus norvegicus [18] = experiment: The compound was evaluated for the percentage increase in gastric emptying for a dose of 5 mg/kg perorally in rat.; format: functional, Stomach; conditions: route oral; how it was run: as §4
[19] = The compound was evaluated for equipotent concentration ratio (ECR). whereECR = IC40 test agonist / IC40 5-HT; format: functional
How it was run: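 Rat oesophageal tunica muscularis mucosae precontracted with carbachol. Two concentration-effect curves were run in the same strip, first to 5-HT and then to 5-HT or the test agonist. […] Only paired experiments were used.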

Rattus norvegicus [20] = species on record: Rattus norvegicus; experiment: Agonist potency in rat isolated esophageal tunica muscularis mucose.; format: functional; how it was run: as §3
Rattus norvegicus [21] = experiment: The compound was evaluated for the percentage increase in gastric emptying for a dose of 10 mg/kg perorally in rat.; format: functional, Stomach; conditions: route oral; how it was run: as §4
Rattus norvegicus [22] = experiment: The compound was evaluated for the percentage increase in gastric emptying for a dose of 1 mg/kg perorally in rat; format: functional, Stomach; conditions: route oral; how it was run: as §4

Row | Compound | Inhibition (Rattus norvegicus [1]) [%] | IC50 (D(2) dopamine receptor) [µM] | IC50 [2] [µM] | Inhibition (Cavia porcellus [3]) [%] | Increase (Rattus norvegicus [14]) [%] | IC50 [15] | other results
1 | CCOc1ccccc1N1CCN(c2nc3ccccc3s2)CC1 | 10.3 | > 10 | > 10 | -22.2 | – | – | IC50 [4]: > 10 µM
2 | Cc1[nH]c2ccc(O)cc2c1CCN | – | – | – | – | – | – | Ratio (Rattus norvegicus [5]): 643; CL (Rattus norvegicus [6]): 4.9%; Intrinsic activity (Rattus norvegicus [7]): 1
3 | NCCc1c[nH]c2ccc(O)cc12 [SEROTONIN] | – | – | – | – | – | – | pEC50 (Rattus norvegicus [8]): 7.91; Intrinsic activity (Rattus norvegicus [9]): 1
4 | O=C(c1ccc(F)cc1)C1CCN(CCn2c(=O)[nH]c3ccccc3c2=O)CC1 [KETANSERIN] | 90 | – | – | – | – | – | –
5 | COc1cc(N)c(Cl)cc1C(=O)NC1CCN(CCCOc2ccc(F)cc2)CC1OC (stereo not given) [CISAPRIDE] | – | – | – | 98.1 | 67 | – | EC50 (Rattus norvegicus [10]): 0.0589 µM; Kb (Cavia porcellus [11]): 0.001 µM; Increase (Rattus norvegicus [12]): 59.5%; Intrinsic activity (Rattus norvegicus [7]): 0.92; Increase (Rattus norvegicus [13]): 47.2%
6 | Oc1ccccc1N1CCN(c2nc3ccccc3s2)CC1 | 49.3 | > 10 | > 10 | 40.8 | -14.2 | > 10 µM | –
7 | COc1ccccc1N1CCN(c2nc3ccccc3o2)CC1 | 14.7 | > 10 | > 10 | 25.6 | – | > 10 µM | –
8 | c1ccc(CN2CCN(c3nc4ccccc4s3)CC2)cc1 | 14.8 | > 10 | 0.033 | 74.4 | 44.6 | > 0.00001 M | Kb (Cavia porcellus [11]): 0.501 µM; ID50 [16]: 0.16 mg/kg
9 | Oc1ccccc1N1CCN(c2nc3ccccc3o2)CC1 | 29.1 | > 10 | > 10 | 46.1 | -30.2 | > 10 µM | –
10 | c1ccc2sc(N3CCN(Cc4ccc5c(c4)OCO5)CC3)nc2c1 | 21.2 | > 10 | 0.95 | 74.5 | – | > 10 µM | Increase (Rattus norvegicus [17]): 43.3%; Kb (Cavia porcellus [11]): 0.316 µM; Intrinsic activity (Rattus norvegicus [7]): 0.91; Increase (Rattus norvegicus [18]): 45%; Ratio [19]: 22; ID50 [16]: 0.18 mg/kg; EC50 (Rattus norvegicus [20]): 0.263 µM; Increase (Rattus norvegicus [21]): 62.8%
11 | Clc1cccc(N2CCN(c3nc4ccccc4s3)CC2)c1 | – | > 10 | > 10 | -21.9 | – | > 10 µM | –
12 | c1ccc2oc(N3CCN(Cc4ccc5c(c4)OCO5)CC3)nc2c1 | 19.4 | > 10 | > 10 | 55.8 | 23.1 | > 10 µM | –
13 | CCN(CC)CCNC(=O)c1cc(Cl)c(N)cc1OC [METOCLOPRAMIDE] | – | – | – | – | 37.1 | – | –
14 | Cc1nccn1CC1CCc2c(c3ccccc3n2C)C1=O (stereo not given) [ONDANSETRON] | – | – | – | – | – | – | Increase (Rattus norvegicus [22]): 44.2%
15 | c1ccc(CN2CCN(c3nc4ccccc4o3)CC2)cc1 | 21.9 | > 10 | > 10 | 48.8 | 15.1 | > 10 µM | –
16 | COc1ccccc1N1CCN(c2nc3ccccc3s2)CC1 | 7.1 | > 10 | > 10 | 43 | -27.5 | > 10 µM | –
